Measurements from ChEMBL document CHEMBL4406800, “Discovery of Potent Protease-Activated Receptor 4 Antagonists with in Vivo Antithrombotic Efficacy” (J Med Chem, 2019).

Experiments:
[1] = Stability in human liver microsomes assessed as parent compound remaining measured after 10 mins; format: ADME, Microsome; details: for remaining at 10 min: liver microsomes, read-out: Stability; for Stability: microsomes, 10 min
[2] = target: T1, Proteinase-activated receptor 4 (Homo sapiens, UniProt Q96RI0); assay: Antagonist activity at full-length human PAR4 expressed in HEK293 cells assessed as inhibition of AYPGKF-induced intracellular calcium mobilization preincubated for 30 mins followed by AYPGKF addition and measured by calcium indicator-based FLIPR assay; format: functional, cell-based
T1 sequence (Q96RI0 whole entry): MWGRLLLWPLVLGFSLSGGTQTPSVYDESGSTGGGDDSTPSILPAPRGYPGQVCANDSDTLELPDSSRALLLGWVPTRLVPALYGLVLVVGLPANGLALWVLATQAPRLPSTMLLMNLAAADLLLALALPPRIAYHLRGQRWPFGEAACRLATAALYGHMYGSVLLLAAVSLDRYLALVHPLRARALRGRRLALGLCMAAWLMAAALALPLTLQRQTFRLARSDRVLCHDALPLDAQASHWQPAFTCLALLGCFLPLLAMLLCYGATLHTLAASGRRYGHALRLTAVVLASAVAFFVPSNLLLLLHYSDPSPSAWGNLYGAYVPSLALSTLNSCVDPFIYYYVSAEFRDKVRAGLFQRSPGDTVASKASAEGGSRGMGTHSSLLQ

[3] = Stability in rat liver microsomes assessed as parent compound remaining measured after 10 mins; format: ADME, Microsome; details: read-out: Stability
[4] = Half life in human liver microsomes; format: ADME, Microsome; details: for t1/2: microsomes
[5] = Half life in rat liver microsomes; format: ADME, Microsome
[6] = Oral bioavailability in rat at 2 mg/kg; format: ADME, organism-based; details: in vivo
In short: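 Rat dosing: iv 0.5 mpk as a 10 min infusion in 25/75 propylene glycol/PEG400 at 2 ml/kg. po 2 mpk in 5/5/90 EtOH/TPGS/PEG300 at 5 mL/kg.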

[7] = Half life in rat at 2 mg/kg, po or 0.5 mg/kg, iv administered as infusion for 10 mins; format: ADME, organism-based; details: in vivo
[8] = Clearance in rat at 2 mg/kg, po or 0.5 mg/kg, iv administered as infusion for 10 mins; format: ADME, organism-based; details: in vivo

| remaining at 10 min [1] | IC50 [2] | remaining at 10 min [3] | SMILES | also measured |
| --- | --- | --- | --- | --- |
| 25% | 11 nM | 4% | CSc1nn2cc(-c3cc4ccccc4o3)nc2s1 | half-life ([4]; liver microsomes): 5.4 min |
| 100% | 0.98 nM |  | COc1cc(OCc2cccc(C#N)c2)c2cc(-c3cn4nc(OC)sc4n3)oc2c1 |  |
|  | 3.4 nM |  | COc1cc(OCc2ccccc2C(F)(F)F)c2cc(-c3cn4nc(OC)sc4n3)oc2c1 |  |
| 57% | 67 nM | 37% | CCOc1nn2cc(-c3cc4ccccc4o3)nc2s1 |  |
| 82% | 19 nM | 28% | COc1cc(OCc2ccccc2OC)c2cc(-c3cn4nc(OC)sc4n3)oc2c1 |  |
| 93% | 3.1 nM | 79% | COc1cc(OCc2cccc(C(F)(F)F)c2)c2cc(-c3cn4nc(OC)sc4n3)oc2c1 |  |
| 40% | 7.6 nM | 42% | COc1nn2cc(-c3cc4c(OC)cccc4o3)nc2s1 |  |
|  | 11 nM |  | COc1cc(OCc2ccc(Cl)cc2)c2cc(-c3cn4nc(OC)sc4n3)oc2c1 |  |
| 88% | 1.3 nM | 84% | COc1cc(OCc2ccc(OCc3ccccc3)cc2)c2cc(-c3cn4nc(OC)sc4n3)oc2c1 |  |
| 86% | 3.2 nM | 64% | COc1cc(OCc2cccc(COc3ccccc3)c2)c2cc(-c3cn4nc(OC)sc4n3)oc2c1 |  |
|  | 4 nM | 31% | COc1nn2cc(-c3cc4ccccc4o3)nc2s1 | Stability [1]: 80%; t1/2 [4]: 6.9 min |
| 25% | 2.8 nM | 11% | COc1nn2cc(-c3cc4cccc(OC)c4o3)nc2s1 |  |
| 69% | 9.4 nM | 34% | COc1cccc(COc2cc(OC)cc3oc(-c4cn5nc(OC)sc5n4)cc23)c1 |  |
|  |  | 70% | COc1cc(OC)c2cc(-c3cn4nc(OC)sc4n3)oc2c1 | Stability [1]: 86%; half-life [5]: 22 min; bioavailability [6]: 1%; half-life [7]: 192 min; clearance [8]: 33 mL/min/kg; t1/2 [4]: 17 min |
| 73% | 1.6 nM | 64% | COc1ccc(COc2cc(OC)cc3oc(-c4cn5nc(OC)sc5n4)cc23)cc1 |  |
| 94% |  | 68% | COc1nn2cc(-c3cc4ccc(OCc5ccccc5)cc4o3)nc2s1 |  |
| 79% | 4.3 nM | 90% | COc1cc(OCc2ccc(C(F)(F)F)cc2)c2cc(-c3cn4nc(OC)sc4n3)oc2c1 |  |
| 30% | 38 nM | 3% | CCc1nn2cc(-c3cc4ccccc4o3)nc2s1 |  |
|  | 1900 nM |  | c1ccc(Sc2nn3cc(-c4cc5ccccc5o4)nc3s2)cc1 |  |
| 65% | 110 nM | 2% | CNc1nn2cc(-c3cc4ccccc4o3)nc2s1 |  |
| 86% | 1.2 nM | 42% | COc1cc(OCc2cccc(Oc3ccccc3)c2)c2cc(-c3cn4nc(OC)sc4n3)oc2c1 |  |
| 65% | 0.81 nM | 36% | COc1cc(OCCOc2ccccc2)c2cc(-c3cn4nc(OC)sc4n3)oc2c1 |  |

| remaining at 10 min [1] | IC50 [2] | remaining at 10 min [3] | SMILES | also measured |
| --- | --- | --- | --- | --- |
| 57% |  | 55% | COc1ccc2cc(-c3cn4nc(OC)sc4n3)oc2c1 |  |
| 80% | 0.89 nM | 45% | COc1cc(OCc2cccc(Sc3ccccc3)c2)c2cc(-c3cn4nc(OC)sc4n3)oc2c1 |  |
|  | 820 nM |  | CS(=O)(=O)c1nn2cc(-c3cc4ccccc4o3)nc2s1 |  |
| 99% | 2.4 nM | 68% | COc1cc(OCc2cccc(CCc3ccccc3)c2)c2cc(-c3cn4nc(OC)sc4n3)oc2c1 |  |
| 45% | 2900 nM | 35% | CCSc1nn2cc(-c3cc4ccccc4o3)nc2s1 |  |
| 90% | 1.6 nM | 46% | COc1cc(OCc2ccccc2C)c2cc(-c3cn4nc(OC)sc4n3)oc2c1 |  |
| 20% |  | 3% | COc1nn2cc(-c3cc4ccc(OC)c(OC)c4o3)nc2s1 |  |
| 30% |  | 38% | COc1ccc2oc(-c3cn4nc(OC)sc4n3)cc2c1 |  |
| 62% | 530 nM | 53% | c1ccc2oc(-c3cn4nc(C5CC5)sc4n3)cc2c1 |  |
| 20% | 37 nM | 4% | Cc1nn2cc(-c3cc4ccccc4o3)nc2s1 |  |
|  | 760 nM |  | CC(C)Oc1nn2cc(-c3cc4ccccc4o3)nc2s1 |  |
| 94% | 3.2 nM | 22% | COc1cc(OCc2ccccc2OCc2ccccc2)c2cc(-c3cn4nc(OC)sc4n3)oc2c1 |  |
| 95% | 2.3 nM | 78% | COc1cc(OCc2ccccc2Cl)c2cc(-c3cn4nc(OC)sc4n3)oc2c1 |  |
|  | 27 nM |  | COc1cc(OCc2cccc(CO)c2)c2cc(-c3cn4nc(OC)sc4n3)oc2c1 |  |
| 75% | 1.8 nM | 25% | COc1cc(OCCOCc2ccccc2)c2cc(-c3cn4nc(OC)sc4n3)oc2c1 |  |
|  |  |  | COc1cc(OCc2ccccc2)c2cc(-c3cn4nc(OC)sc4n3)oc2c1 | bioavailability [6]: 27% |
| 55% |  | 28% | COc1nn2cc(-c3cc4c(OC)ccc(OC)c4o3)nc2s1 |  |
| 85% | 24 nM | 75% | COc1nn2cc(-c3cc4c(OCc5ccccc5)cccc4o3)nc2s1 |  |
| 82% | 3.3 nM | 79% | COc1cc(OCc2cccc(Cl)c2)c2cc(-c3cn4nc(OC)sc4n3)oc2c1 |  |
| 97% | 3.1 nM | 49% | COc1cc(OCc2cccc(O)c2)c2cc(-c3cn4nc(OC)sc4n3)oc2c1 |  |
| 89% | 1.1 nM | 43% | COc1cc(OCCc2ccccc2)c2cc(-c3cn4nc(OC)sc4n3)oc2c1 |  |
